Source: ChEMBL document CHEMBL1124260, “Synthesis and antitumor activity of quaternary ellipticine glycosides, a series of novel and highly active antitumor agents” (1988)

Tests used:
Assay type in all cases: functional
[1] = tested on: Mus musculus; assay: Number of survivors out of 6 ip implanted L1210 leukemia mouse, tested after 80 days at 30 mg/kg; details: route intraperitoneal
Method in brief: (§1)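 Female BDF1 mice implanted ip with ascitic fluid holding 10^5 L1210 cells. Saline-dissolved drug given ip daily on days 1-5, starting 24 h after implant. Six mice per dose group, followed 80 days. Survivors/total counted at day 80; ILS % from mean survival time vs controls.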

[2] = tested on: Mus musculus; assay: Number of survivors out of 6 ip implanted L1210 leukemia mouse tested after 80 days at 10 mg/kg; details: route intraperitoneal; method in brief: as §1
[3] = tested on: Mus musculus; assay: Antitumor activity against ip implanted L1210 leukemia in mouse after ip administration of 10 mg/kg for 5 days expressed as increase in mean life span; details: route intraperitoneal; for ILS at 10 mg/kg: Mus musculus, L1210, ip, 120 h; for ILS: 10 mg/kg
Method in brief: (§2)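 Drug was dissolved in 0.9% NaCl, diluted just before use and given ip once daily for 5 consecutive days, starting 24 h after transplant. ILS % = mean survival time of treated vs control mice, observed for 80 days.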

[4] = tested on: Mus musculus; assay: Antitumor activity against ip implanted L1210 leukemia in mouse after ip administration of 30 mg/kg for 5 days expressed as increase in mean life span; details: route intraperitoneal; for ILS: 30 mg/kg; for ILS at 30 mg/kg: Mus musculus, L1210, ip, 120 h; method in brief: as §2
[5] = tested on: Mus musculus; assay: Antitumor activity against ip implanted L1210 leukemia in mouse after ip administration of 40 mg/kg for 5 days expressed as increase in mean life span; details: 120 h, route intraperitoneal; method in brief: as §2
[6] = tested on: Mus musculus; assay: Number of survivors out of 6 ip implanted L1210 leukemia mouse tested after 80 days at 40 mg/kg; details: route intraperitoneal; method in brief: as §1
[7] = tested on: Mus musculus; assay: Number of survivors out of 6 ip implanted L1210 leukemia mouse tested after 80 days at 20 mg/kg; details: route intraperitoneal; method in brief: as §1
[8] = tested on: Mus musculus; assay: Antitumor activity against ip implanted L1210 leukemia in mouse after ip administration of 20 mg/kg for 5 days expressed as increase in mean life span; details: 120 h, route intraperitoneal; method in brief: as §2
[9] = tested on: Mus musculus; assay: Number of survivors out of 6 ip implanted L1210 leukemia mouse tested after 80 days at 5 mg/kg; details: route intraperitoneal; method in brief: as §1
[10] = tested on: Mus musculus; assay: Antitumor activity against ip implanted L1210 leukemia in mouse after ip administration of 5 mg/kg for 5 days expressed as increase in mean life span; details: route intraperitoneal; for ILS: 5 mg/kg; for ILS at 5 mg/kg: Mus musculus, L1210, ip, 120 h; method in brief: as §2

Cc1c2cc[n+]([C@@H]3O[C@@H](C)[C@H](O)[C@H]3O)cc2c(C)c2c1[nH]c1ccc(O)cc12.[Cl-]
Cures [1]: 1

Cc1c2cc[n+]([C@H]3O[C@@H](CO)[C@H](O)[C@@H]3O)cc2c(C)c2c1[nH]c1ccc(O)cc12.[Br-]
Cures [2]: 2 | ILS at 10 mg/kg [3]: > 391%

Cc1c2cc[n+]([C@@H]3OC[C@@H](O)[C@@H](O)[C@H]3O)cc2c(C)c2c1[nH]c1ccc(O)cc12.[Br-] (stereo in doubt; 48a)
ILS [4]: 112% | Cures ([1]; 30 mg/kg): 0

Cc1c2cc[n+](C3O[C@@H](C)[C@H](O)[C@@H](O)[C@H]3O)cc2c(C)c2c1[nH]c1ccccc12.[Br-] (stereo not given in full)
ILS at 40 mg/kg [5]: 40% | Cures [6]: 0

Br.CC(=O)[O-].Cc1c2cc[n+](C3O[C@H](C)[C@@H](O)[C@@H]3O)cc2c(C)c2c1[nH]c1ccc(O)cc12 (stereo not given in full)
ILS at 30 mg/kg [4]: > 217% | Cures [1]: 1

Cc1c2cc[n+]([C@@H]3O[C@H](CO)[C@H](O)[C@H](O)[C@H]3O)cc2c(C)c2c1[nH]c1ccc(O)cc12.[Br-]
Cures [7]: 4 | ILS at 20 mg/kg [8]: > 729%

CC(=O)[O-].Cc1c2cc[n+]([C@H]3O[C@@H](CO)[C@H](O)[C@H]3O)cc2c(C)c2c1[nH]c1ccc(O)cc12
ILS at 30 mg/kg [4]: > 269% | Cures [1]: 1

COc1ccc2[nH]c3c(C)c4cc[n+](C5OCC(O)C(O)C5O)cc4c(C)c3c2c1.[Br-] (stereo not given)
ILS at 30 mg/kg [4]: 56% | Cures [1]: 0

Cc1c2cc[n+]([C@@H]3O[C@H](C)[C@H](O)[C@H](O)[C@H]3O)cc2c(C)c2c1[nH]c1ccc(O)cc12.[Br-]
ILS at 30 mg/kg [4]: 124% | Cures [1]: 0

Cc1c2cc[n+]([C@H]3O[C@@H](CO)[C@H](O)[C@@H](O)[C@@H]3O)cc2c(C)c2c1[nH]c1ccc(O)cc12.[Br-] (stereo in doubt; 64b)
Cures ([9]; 5 mg/kg): 2 | ILS [10]: >362%

CC(=O)[O-].Cc1c2cc[n+]([C@@H]3O[C@H](CO)[C@@H](O)[C@@H]3O)cc2c(C)c2c1[nH]c1ccc(O)cc12
ILS at 30 mg/kg [4]: > 262% | Cures [1]: 1

COc1ccc2[nH]c3c(C)c4cc[n+](C5OC(CO)C(O)C(O)C5O)cc4c(C)c3c2c1.[Br-] (stereo not given)
Cures [2]: 0 | ILS at 10 mg/kg [3]: 14%

Cc1c2cc[n+]([C@H]3O[C@@H](CO)[C@H](O)[C@@H](O)[C@@H]3O)cc2c(C)c2c1[nH]c1ccc(O)cc12.[Br-] (stereo in doubt; 65)
Cures ([2]; 10 mg/kg): 1 | ILS [3]: >212%

CC(=O)[O-].Cc1c2cc[n+](C3OC(C)C(O)C(O)C3O)cc2c(C)c2c1[nH]c1ccc(O)cc12 (stereo not given)
ILS at 30 mg/kg [4]: > 615% | Cures [1]: 3

Cc1c2cc[n+]([C@@H]3O[C@H](C)[C@@H](O)[C@H]3O)cc2c(C)c2c1[nH]c1ccc(O)cc12.[Cl-]
ILS at 30 mg/kg [4]: > 230% | Cures [1]: 1

Cc1c2cc[n+]([C@@H]3OC[C@@H](O)[C@@H](O)[C@H]3O)cc2c(C)c2c1[nH]c1ccc(O)cc12.[Br-]
Cures [2]: 2 | ILS at 10 mg/kg [3]: > 396%

Cc1c2cc[n+](C3O[C@@H](CO)[C@H](O)[C@@H]3O)cc2c(C)c2c1[nH]c1ccccc12.[Br-] (stereo not given in full)
Cures [7]: 0 | ILS at 20 mg/kg [8]: 80%

Cc1c2cc[n+]([C@H]3O[C@@H](C)[C@@H](O)[C@@H](O)[C@@H]3O)cc2c(C)c2c1[nH]c1ccc(O)cc12.[Br-] (stereo in doubt; 53b)
ILS [4]: >583% | Cures ([1]; 30 mg/kg): 3

Cc1c2cc[n+](C3OC(C(N)=O)C(O)C(O)C3O)cc2c(C)c2c1[nH]c1ccc(O)cc12.[Br-] (stereo not given)
Cures [9]: 0 | ILS at 5 mg/kg [10]: 49%

CC(=O)N[C@@H]1[C@@H](O)[C@H](O)[C@@H](CO)O[C@H]1[n+]1ccc2c(C)c3[nH]c4ccc(O)cc4c3c(C)c2c1.[Cl-]
ILS at 30 mg/kg [4]: 39% | Cures [1]: 0

Cc1c2cc[n+]([C@H]3O[C@H](CO)[C@@H](O)[C@@H]3O)cc2c(C)c2c1[nH]c1ccc(O)cc12.[Br-]
Cures [2]: 2 | Cures [7]: 0 | ILS at 20 mg/kg [8]: 91% | ILS at 10 mg/kg [3]: > 379%

Cc1c2cc[n+]([C@H]3OC[C@@H](O)[C@@H](O)[C@@H]3O)cc2c(C)c2c1[nH]c1ccc(O)cc12.[Br-]
Cures [7]: 3 | ILS at 20 mg/kg [8]: > 606%

Cc1c2cc[n+]([C@@H]3O[C@H](C)[C@H](O)[C@H](O)[C@H]3O)cc2c(C)c2c1[nH]c1ccccc12.[Br-]
ILS at 30 mg/kg [4]: 20% | Cures [1]: 0

Cc1c2cc[n+](C3OC[C@@H](O)[C@H]3O)cc2c(C)c2c1[nH]c1ccc(O)cc12.[Cl-] (stereo not given in full)
Cures [9]: 0 | ILS at 5 mg/kg [10]: 122%

Cc1c2cc[n+](C3CC(O)C(CO)O3)cc2c(C)c2c1[nH]c1ccc(O)cc12.[Cl-] (stereo not given)
Cures [2]: 2 | ILS at 10 mg/kg [3]: > 390%

COc1ccc2[nH]c3c(C)c4cc[n+](C5O[C@@H](C)[C@H](O)[C@@H](O)[C@H]5O)cc4c(C)c3c2c1.[Br-] (stereo not given in full)
ILS at 30 mg/kg [4]: 56% | Cures [1]: 0

COc1ccc2[nH]c3c(C)c4cc[n+](C5O[C@@H](CO)[C@H](O)[C@@H]5O)cc4c(C)c3c2c1.[Br-] (stereo not given in full)
ILS at 30 mg/kg [4]: 76% | Cures [1]: 0

Cc1c2cc[n+]([C@H]3O[C@@H](C)[C@H](O)[C@@H](O)[C@H]3O)cc2c(C)c2c1[nH]c1ccc(O)cc12.[Br-]
ILS at 40 mg/kg [5]: 78% | Cures [6]: 0

Cc1c2cc[n+]([C@@H]3OC[C@@H](O)[C@@H](O)[C@H]3O)cc2c(C)c2c1[nH]c1ccc(O)cc12.[Br-] (stereo in doubt; 50a)
ILS [4]: >857% | Cures ([1]; 30 mg/kg): 5

Cc1c2cc[n+]([C@@H]3O[C@H](CO)[C@@H](O)[C@@H](O)[C@H]3O)cc2c(C)c2c1[nH]c1ccc(O)cc12.[Br-]
Cures [2]: 1 | ILS at 10 mg/kg [3]: > 254%

Cc1c2cc[n+]([C@@H]3OC[C@@H](O)[C@@H](O)[C@H]3O)cc2c(C)c2c1[nH]c1ccc(O)cc12.[Br-] (stereo in doubt; 48b)
ILS [4]: >944% | Cures ([1]; 30 mg/kg): 6

Cc1c2cc[n+]([C@H]3O[C@H](CO)[C@@H](O)[C@H]3O)cc2c(C)c2c1[nH]c1ccc(O)cc12.[Br-]
Cures [2]: 0 | ILS at 10 mg/kg [3]: 138%

CC(=O)N[C@@H]1[C@@H](O)[C@@H](O)[C@@H](CO)O[C@H]1[n+]1ccc2c(C)c3[nH]c4ccc(O)cc4c3c(C)c2c1.[Cl-]
ILS at 30 mg/kg [4]: 8% | Cures [1]: 0

Cc1c2cc[n+]([C@H]3O[C@@H](CO)[C@H](O)[C@@H](O)[C@@H]3O)cc2c(C)c2c1[nH]c1ccc(O)cc12.[Br-] (stereo in doubt; 63b)
Cures ([9]; 5 mg/kg): 0 | ILS [10]: 58%

Cc1c2cc[n+]([C@@H]3O[C@H](CO)[C@H](O)[C@@H]3O)cc2c(C)c2c1[nH]c1ccc(O)cc12.[Cl-] (stereo in doubt; 43b)
Cures [2]: 3 | ILS [3]: >552%

Cc1c2cc[n+]([C@H]3OC[C@@H](O)[C@H](O)[C@@H]3O)cc2c(C)c2c1[nH]c1ccc(O)cc12.[Cl-]
Cures [2]: 4 | ILS at 10 mg/kg [3]: > 651%

Cc1c2cc[n+]([C@H]3O[C@@H](CO)[C@H](O)[C@@H](O)[C@@H]3O)cc2c(C)c2c1[nH]c1ccc(O)cc12.[Br-] (stereo in doubt; 63a)
ILS [3]: 52%

COc1ccc2[nH]c3c(C)c4cc[n+]([C@@H]5O[C@H](C)[C@H](O)[C@H](O)[C@H]5O)cc4c(C)c3c2c1.[Br-]
ILS at 30 mg/kg [4]: 20% | Cures [1]: 0

Cc1c2cc[n+]([C@H]3O[C@@H](CO)[C@H](O)[C@@H](O)[C@@H]3O)cc2c(C)c2c1[nH]c1ccc(O)cc12.[Br-] (stereo in doubt; 64a)
Cures ([2]; 10 mg/kg): 0 | ILS [3]: 88%

Cc1c2cc[n+](C3O[C@H](CO)[C@@H](O)[C@H]3O)cc2c(C)c2c1[nH]c1ccc(O)cc12.[Br-] (stereo not given in full)
ILS at 30 mg/kg [4]: > 387% | Cures [1]: 2
